The entries come from a sample that favours hits as a whole.
RORA inh: blocks the human nuclear receptor RORA. CHO-K1 Gal4-RORA LBD luciferase reporter, luminescence. inhibition, % at 10 µM. 65,000 compounds, 0.43% hits. P35398;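 active means inhibition above the mean of all tested compounds plus 3 SD, cut at about 52% in these data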
Target sequence (P35398 whole entry, looked up, the tested form may be a part): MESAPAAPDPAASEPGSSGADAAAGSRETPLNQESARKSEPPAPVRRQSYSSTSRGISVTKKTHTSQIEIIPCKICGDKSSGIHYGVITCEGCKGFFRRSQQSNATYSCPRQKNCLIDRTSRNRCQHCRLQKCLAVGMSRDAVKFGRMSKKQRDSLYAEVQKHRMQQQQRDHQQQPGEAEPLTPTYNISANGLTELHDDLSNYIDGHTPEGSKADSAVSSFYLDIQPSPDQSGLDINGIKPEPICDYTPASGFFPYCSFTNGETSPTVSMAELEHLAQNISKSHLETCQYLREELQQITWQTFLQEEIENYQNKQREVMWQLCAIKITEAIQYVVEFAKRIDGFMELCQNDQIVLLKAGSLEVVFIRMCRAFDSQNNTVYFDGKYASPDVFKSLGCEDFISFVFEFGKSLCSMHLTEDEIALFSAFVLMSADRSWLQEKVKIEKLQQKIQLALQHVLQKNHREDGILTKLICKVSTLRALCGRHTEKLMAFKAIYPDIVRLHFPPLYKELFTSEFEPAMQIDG
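Test system: CHO-K1 cells with Gal4-hRORA LBD fusion and pG5-luc reporter | Timing: 20 h compound treatment, 37 °C | Detection: Luminescence from basal luciferase reporter expression | Read-out basis: % inhibition of basal luciferase versus +RORA/-RORA DMSO controls | Repeats: One measurement per compound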
Each line names hits and unclear results; the compound was inactive in the other large screens.

COc1cccc(NC(=O)Cn2c(SCC(=O)N3CCOCC3)nc3ccccc32)c1	none
Cc1ccccc1NC(=O)N1CCCC(c2nc(-c3ccc(C(C)C)cc3)no2)C1 (stereo not drawn)	RORA inh 54
Cc1cc(NC(=O)c2ccco2)ncc1NC(=O)Cc1ccccc1	none
Cc1cc(C(F)F)n2nc(C(=O)Nc3ccccc3Br)nc2n1	none
CC1Cc2ccccc2N1C(=O)CSc1nnc(-c2ccc(S(=O)(=O)N3CCCC3)cc2)o1 (stereo not drawn)	none
COc1ccc(NC(=O)CC2Oc3ccccc3NC2=O)cc1 (stereo not drawn)	none
Cc1cc(C)c(-c2cc(C(F)(F)F)no2)c(=O)[nH]1	none
COc1cccc2c1C(=O)c1c(O)c3c(c(O)c1C2=O)C[C@@](O)(C(=O)CO)C[C@@H]3O[C@H]1C[C@H](N)[C@H](O)[C@H](C)O1	RORA inh 63.0
CCC12CN(C(=O)c3ccc(OC)cc3)CC(CC)(CN(C(=O)c3ccc(OC)cc3)C1)C2=O	none
O=C(Nc1ccc(-c2nc3ccccc3o2)cc1)c1ccc2c(c1)OCO2	none
c1ccc2c(c1)ncn2CCC1CCCCC1	none
O=C(c1ccc(Cl)cc1)N1CCCCC(Sc2nnc(-c3ccc4c(c3)OCO4)o2)C1=O (stereo not drawn)	RORA inh 75.5
CN(C)C(=O)CCc1nc(-c2ccc(C(C)(C)C)cc2)no1	RORA inh 82
CC(C)(C)NC(=O)CSc1nnc(NC(=O)CCn2cnc3ccccc3c2=O)s1	none
COC(=O)c1ccc(-c2ccc(CNCC(O)c3ccccc3)o2)cc1 (stereo not drawn)	none
CCOC(=O)C1C(C)=CC(=O)CC1c1ccco1 (stereo not drawn)	none
Nc1nc(N)c2sc3nc4c(cc3c2n1)CCC4	none
CCC(NC(=O)Nc1nnc(C(F)(F)F)s1)(C(F)(F)F)C(F)(F)F	RORA inh 93.5
CCOC(=O)c1cnc(SCC(=O)c2ccccc2)nc1N	none
COc1ccc(C2/C(=C(/O)c3cnn(-c4ccccc4)c3C)C(=O)C(=O)N2CCN(C)C)cc1OC (stereo not drawn)	none
Cc1noc(C(=O)Nc2ccc3c(c2)OCO3)c1Cl	none
Cc1csc(SCc2ccccc2C(=O)O)n1	none
c1c2c(cc3sc(N4CCOCC4)nc13)OCCO2	RORA inh 69
COc1ccc(C)cc1-n1nnnc1SCc1nc2ccccc2s1	none
Cc1c(C(=O)O)[nH]c2c1C(=O)CC(c1ccc(Cl)cc1)C2 (stereo not drawn)	none
Cc1ccnc2nc(C(=O)N3CCN(S(=O)(=O)c4ccccc4)CC3)nn12	none
CC1(C)CC(=O)c2cnc(NC(=O)c3ccco3)nc2C1	none
C/C(O)=c1/ccc2cccc3nc(C)nc1c23	none
CCOC(=O)c1cc2sccc2n1CC(=O)N1CCN(C(=O)c2ccco2)CC1	none
CCOC(=O)c1c(N)sc(C(=O)Nc2ccc3c(c2)OCO3)c1C	RORA inh 53.9
Cc1ccc(NC(=O)NC2(C(=O)NCc3ccco3)CCCCC2)cc1	none
O=C(CN(Cc1ccc2c(c1)OCO2)C(=O)c1cnsn1)NC1CCCC1	none
Cc1cccc(C(=O)NC2CCN(CC(=O)N3CCOCC3)CC2)c1	none
c1ccn2c(SCc3cn4ccsc4n3)nnc2c1	none
Cc1cc(C(=O)Nc2c(F)cc(F)cc2Br)c(C)o1	none
O=C(COc1ccc(Cl)cc1)NCc1nnc(SCC(=O)NCCc2ccccc2)o1	none
Cc1cc(C(=O)CSc2nnc(-c3ccco3)o2)c(C)n1Cc1ccco1	none
CC(C)C1N=C2c3ccccc3N=C(SCC#N)N2C1=O (stereo not drawn)	none
c1ccc(OCCCn2nnc(-c3ccc(N4CCOCC4)cc3)n2)cc1	none
CCC(NC(=O)Nc1ncccc1C)(C(F)(F)F)C(F)(F)F	none
CCS(=O)(=O)n1nc(-c2ccccc2)cc1N	none
CCOC(=O)C1=C2N(C)c3ccccc3N2CCC1=O	none
CC(=O)OC1c2ccccc2C(=O)N1Cc1ccccc1Cl (stereo not drawn)	none
Cc1nc2ncnn2c(C)c1CCC(=O)Nc1ccc(S(=O)(=O)N2CCCCCC2)cc1	none
CS(=O)c1nc(-c2ccc(Br)cc2)cc(-c2ccccc2)c1C#N (stereo not drawn)	RORA inh 58
CCn1cc(C(=O)Nc2cc3c(cc2NC(C)=O)OCCO3)c(=O)c2ccc(C)nc21	none
COc1ccc(-n2nc3cc(C)c(N)c(Br)c3n2)cc1	none
COc1ccc(CCNC(=O)c2nnn(CC(=O)Nc3ccccc3)c2N)cc1OC	none
CCOC(=O)C1CCCN(C(=O)C2CCN(S(=O)(=O)c3cnc[nH]3)CC2)C1 (stereo not drawn)	none
O=C(CCN1c2ccccc2Sc2ccccc21)OCC(=O)N1CCN(C(=O)c2ccco2)CC1	none
O=C(COc1ccccc1Cl)Nc1ccc(Cl)cn1	none
Cc1ccc(Nc2cc(C)nn2-c2nc(C)cc(=O)[nH]2)cc1	RORA inh 88
O=C(Nc1ccc(-c2noc(CCc3ccccc3)n2)cc1)c1ccco1	none
CCCN(CCC)S(=O)(=O)c1ccc(C(=O)Nc2nnc(-c3cccc(OC)c3)o2)cc1	none
O=S(=O)(c1ccc(NC2CCCCC2)cc1)N1CCOCC1	none
CC1(C)Cc2c(sc3nc4n(c(=N)c23)CCC4)CO1	none
COc1ccc(CC(=O)Nc2cccc(-c3nnc(-c4cccc(C)c4)o3)c2)cc1OC	RORA inh 86.6
c1ccc(-n2ncc3c(NCC4CCCO4)ncnc32)cc1 (stereo not drawn)	none
CCc1nn2cc(-c3ccccc3)nc2s1	RORA inh 66
CCOc1ccc(C2=Nn3c(nnc3-c3ccccc3OC)SC2)cc1	RORA inh 54
Cc1cc(N2CCCCC2)n2ncc(-c3ccc(Cl)cc3)c2n1	none
CCOc1ccccc1C1CC(=O)Nc2cc(OC)c(OC)c(OC)c21 (stereo not drawn)	none

High-throughput results as filed in PubChem BioAssay.
